Measurements taken from ChEMBL document CHEMBL5108029, “SILAC-based chemoproteomics reveals a neoligan analogue as an anti-inflammatory agent targeting IRGM to ameliorate cytokine storm” (Eur J Med Chem, 2022).
Calls of active or inactive are those of the source. No cut-off for these calls is given here.

Key:
RAW264.7 [1] = assay: Anti-inflammatory activity against LPS-stimulated mouse RAW264.7 cells assessed as reduction in TNF-alpha expression of M1 macrophages at 100 to 500 nM incubated for 48 hrs in presence of LPS by flow cytometry; format: functional, cell-based; settings: dose 100-500 nM
Outline: (§1)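 RAW 264.7 cells in DMEM with 10% heat-inactivated FBS at 37 °C, 5% CO2, subcultured at 70–80% confluence. Seeded at 1 × 10^6 cells/mL in medium with 1 μg/mL LPS, with compound at final 100 nM or 500 nM. After 48 h, M1 differentiation and TNF-α are read by flow cytometry.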

CD4+ve Th [2] = assay: Inhibition of cytokine storm in ConA/1L-12-stimulated C57BL/6 mouse CD4+ T-lymphocytes assessed as reduction in Th1 cell differentiation by measuring proportion of CD4+IFNgamma-negative cells at 500 nM incubated for 48 hrs by flow cytometry (reference value: 31%); format: functional; design: scale not given: the % may be the effect or the level left
Outline: (§2)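 Splenocytes from C57BL/6 mice after erythrocyte lysis, filtration and counting. Cultured in complete medium with ConA and IL-2 under Th1, Th2 or Th17 differentiation conditions with compound for 48 h. Then PMA, ionomycin and GolgiStop (1:1000) for 4 h. CD4 and intracellular cytokines stained and read by flow cytometry.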

CD4+ve Th [3] = assay: Inhibition of cytokine storm in ConA/1L-12-stimulated C57BL/6 mouse CD4+ T-lymphocytes assessed as reduction in Th1 cell differentiation by measuring proportion of CD4+IFNgamma-positive cells at 500 nM incubated for 48 hrs by flow cytometry (reference value: 69%); format: functional; design: scale not given: the % may be the effect or the level left; outline: as §2
CD4+ve Th [4] = assay: Inhibition of cytokine storm in ConA/1L-12-stimulated C57BL/6 mouse CD4+ T-lymphocytes assessed as reduction in Th2 cell differentiation by measuring proportion of CD4+IL4-negative cells at 500 nM incubated for 48 hrs by flow cytometry (reference value: 32.4%); format: functional; design: scale not given: the % may be the effect or the level left; outline: as §2
CD4+ve Th [5] = assay: Inhibition of cytokine storm in ConA/1L-12-stimulated C57BL/6 mouse CD4+ T-lymphocytes assessed as reduction in Th2 cell differentiation by measuring proportion of CD4+IL4-positive cells at 500 nM incubated for 48 hrs by flow cytometry (reference value: 67.6%); format: functional; design: scale not given: the % may be the effect or the level left; outline: as §2
CD4+ve Th [6] = assay: Inhibition of cytokine storm in ConA/1L-12-stimulated C57BL/6 mouse CD4+ T-lymphocytes assessed as reduction in Th17 cell differentiation by measuring proportion of CD4+IL17A-negative cells at 500 nM incubated for 48 hrs by flow cytometry (reference value: 31.6%); format: functional; design: scale not given: the % may be the effect or the level left; outline: as §2
CD4+ve Th [7] = assay: Inhibition of cytokine storm in ConA/1L-12-stimulated C57BL/6 mouse CD4+ T-lymphocytes assessed as reduction in Th17 cell differentiation by measuring proportion of CD4+IL17A-positive cells at 500 nM incubated for 48 hrs by flow cytometry (reference value: 68.4%); format: functional; design: scale not given: the % may be the effect or the level left; outline: as §2
CD4+ve Th [8] = assay: Cytotoxicity against C57BL/6 mouse CD4+ T-lymphocytes at 500 nM measured upto 48 hrs; format: toxicity, cell-based; settings: 0.5 µM
RAW264.7 [9] = assay: Anti-inflammatory activity against LPS-stimulated mouse RAW264.7 cells assessed as reduction in M1 polarization of macrophages at 100 to 500 nM incubated for 48 hrs in presence of LPS by flow cytometry; format: functional, cell-based; settings: dose 100-500 nM; outline: as §1
Mus musculus [10] = assay: Anti-inflammatory activity against CLP-induced sepsis C57BL/6J mouse model assessed as proportion of neutrophils at 100 mg/kg by flow cytometry (reference value: 6.6%); format: functional
Mus musculus [11] = assay: Anti-inflammatory activity against CLP-induced sepsis C57BL/6J mouse model assessed as proportion of M1 macrophages at 100 mg/kg by flow cytometry (reference value: 98.4%); format: functional
[12] = Inhibition of cytokine storm in CLP-induced sepsis C57BL/6J mouse model assessed as disruption of Th1 and Th2 cells imbalance by measuring CD4+IFNgamma-negative cells at 100 mg/kg by flow cytometry (reference value: 26.3%); format: functional; design: scale not given: the % may be the effect or the level left
[13] = Inhibition of cytokine storm in CLP-induced sepsis C57BL/6J mouse model assessed as disruption of Th1 and Th2 cells imbalance by measuring CD4+IFNgamma-positive cells at 100 mg/kg by flow cytometry (reference value: 73.7%); format: functional; design: scale not given: the % may be the effect or the level left
[14] = Inhibition of cytokine storm in CLP-induced sepsis C57BL/6J mouse model assessed as disruption of Th1 and Th2 cells imbalance by measuring CD4+IL4-negative cells at 100 mg/kg by flow cytometry (reference value: 95.3%); format: functional; design: scale not given: the % may be the effect or the level left
[15] = Inhibition of cytokine storm in CLP-induced sepsis C57BL/6J mouse model assessed as disruption of Th1 and Th2 cells imbalance by measuring CD4+IL4-positive cells at 100 mg/kg by flow cytometry (reference value: 4.69%); format: functional; design: scale not given: the % may be the effect or the level left
[16] = Inhibition of cytokine storm in CLP-induced sepsis C57BL/6J mouse model assessed as reduction in Th17 cell differentiation by measuring CD4+IL17A-negative cells at 100 mg/kg by flow cytometry (reference value: 50.2%); format: functional; design: scale not given: the % may be the effect or the level left
[17] = Inhibition of cytokine storm in CLP-induced sepsis C57BL/6J mouse model assessed as reduction in Th17 cell differentiation by measuring CD4+IL17A-positive cells at 100 mg/kg by flow cytometry (reference value: 49.8%); format: functional; design: scale not given: the % may be the effect or the level left
Mus musculus [18] = assay: Anti-inflammatory activity against CLP-induced sepsis C57BL/6J mouse model assessed as proportion of Foxp3-positive Treg cells at 100 mg/kg by flow cytometry (reference value: 2.08%); format: functional
Mus musculus [19] = assay: Anti-inflammatory activity against CLP-induced sepsis C57BL/6J mouse model assessed as proportion of Tr1 cells producing IL-10 at 100 mg/kg by flow cytometry (reference value: 24.5%); format: functional
Mus musculus [20] = assay: Anti-inflammatory activity against CLP-induced sepsis C57BL/6J mouse model assessed as reduction in edema and hepatocyte necrosis at 100 mg/kg by Hematoxylin and eosin staining based analysis; format: functional, organism-based
Outline: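 Liver tissue from CLP-septic C57BL/6J male mice (8–10 wk), stained with H&E and examined for edema and hepatocyte necrosis.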

RAW264.7 [21] = assay: Anti-inflammatory activity against LPS-stimulated mouse RAW264.7 cells assessed as proportion of polarized M1 macrophages at 100 nM incubated for 48 hrs in presence of LPS by flow cytometry (reference value: 90.3%); format: functional; outline: as §1
RAW264.7 [22] = assay: Anti-inflammatory activity against LPS-stimulated mouse RAW264.7 cells assessed as proportion of polarized M1 macrophages at 500 nM incubated for 48 hrs in presence of LPS by flow cytometry (reference value: 90.3%); format: functional; outline: as §1
RAW264.7 [23] = assay: Anti-inflammatory activity against LPS-stimulated mouse RAW264.7 cells assessed as TNF-alpha expression of M1 macrophages at 100 nM incubated for 48 hrs in presence of LPS by flow cytometry (reference value: 82.1%); format: functional; outline: as §1
RAW264.7 [24] = assay: Anti-inflammatory activity against LPS-stimulated mouse RAW264.7 cells assessed as TNF-alpha expression of M1 macrophages at 500 nM incubated for 48 hrs in presence of LPS by flow cytometry (reference value: 82.1%); format: functional; outline: as §1
[25] = molecular target: T1, Immunity-related GTPase family M protein 1 (Mus musculus) (UniProt Q60766); assay: Binding affinity to IRGM in LPS-stimulated mouse RAW264.7 cells at 100 uM preincubated with LPS for 48 hrs followed by incubation with compound for 3 hrs by SILAC-pull down based analysis; format: cell-based
T1 sequence (whole entry): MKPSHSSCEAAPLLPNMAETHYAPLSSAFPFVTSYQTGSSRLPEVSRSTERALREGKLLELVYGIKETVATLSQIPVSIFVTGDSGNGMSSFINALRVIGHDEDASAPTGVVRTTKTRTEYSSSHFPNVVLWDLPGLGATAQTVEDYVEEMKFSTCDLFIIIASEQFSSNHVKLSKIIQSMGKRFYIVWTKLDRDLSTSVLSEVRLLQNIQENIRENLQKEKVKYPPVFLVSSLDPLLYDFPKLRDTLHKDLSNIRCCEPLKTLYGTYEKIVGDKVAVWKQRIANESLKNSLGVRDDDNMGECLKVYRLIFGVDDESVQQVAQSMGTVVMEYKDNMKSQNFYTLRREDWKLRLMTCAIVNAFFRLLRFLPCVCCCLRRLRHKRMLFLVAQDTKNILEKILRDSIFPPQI
Outline: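 RAW 264.7 cells were SILAC heavy- or light-labeled and polarized with 1 μg/mL LPS for 48 h. Lysates at 2 mg/mL in PBS: heavy with probe 10 (100 μM), light with 100 μM competitor, 3 h at room temperature. Then 365 nm UV at 4 °C and click with biotin-azide (final 500 μM) and Cu+ (final 1 mM) for 3 h. Acetone precipitation, streptavidin bead capture, SDS-PAGE and MS; Heavy/Light ratios by MaxQuant.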

[26] = molecular target: T2, Immunity-related GTPase family M protein (Homo sapiens) (UniProt A1A4Y4); assay: Binding affinity to IRGM (unknown origin) by gene ontology analysis
T2 sequence (whole entry): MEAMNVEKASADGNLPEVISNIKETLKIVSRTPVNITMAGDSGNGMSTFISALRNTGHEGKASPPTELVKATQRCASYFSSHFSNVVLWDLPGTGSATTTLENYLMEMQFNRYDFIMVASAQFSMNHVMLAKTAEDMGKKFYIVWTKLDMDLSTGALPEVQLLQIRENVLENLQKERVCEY

[27] = molecular target: T1, Immunity-related GTPase family M protein 1 (Mus musculus); assay: Binding affinity to IRGM in LPS-stimulated mouse RAW264.7 cells at 100 uM preincubated with LPS for 48 hrs followed by incubation with compound for 3 hrs by immunoblot analysis; format: cell-based
Outline: (§3)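 Lysates of LPS-polarized (1 μg/mL, 48 h) RAW 264.7 cells at 2 mg/mL, incubated 3 h at room temperature with 100 μM probe 10 plus competitor at 10–100 μM. Then UV 365 nm crosslinking, click with biotin-azide, streptavidin pull-down, and immunoblotting for IRGM.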

[28] = molecular target: T1, Immunity-related GTPase family M protein 1 (Mus musculus); assay: Binding affinity to IRGM in LPS-stimulated mouse RAW264.7 cells by competitive pull down based immunoblot analysis; format: cell-based; settings: dose 10-100 µM, DDE = dose-dependent effect; outline: as §3
[29] = molecular target: T2, Immunity-related GTPase family M protein (Homo sapiens); assay: Binding affinity to IRGM (unknown origin) assessed as protection of protein from temperature-dependent denaturation at 100 uM by CETSA analysis
[30] = molecular target: T2, Immunity-related GTPase family M protein (Homo sapiens); assay: Binding affinity to IRGM (unknown origin) assessed as protection of protein from pronase proteolysis by DARTS analysis; settings: dose 1-100 µM, DDE = dose-dependent effect
Outline: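 DARTS: samples treated with compound at 1–100 μM, then digested with pronase; IRGM detected by immunoblot.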

Row | Compound | Activity (RAW264.7 [1]) | Activity (CD4+ve Th [2]) [%] | Activity (CD4+ve Th [3]) [%] | Activity (CD4+ve Th [4]) [%] | Activity (CD4+ve Th [5]) [%] | Activity (CD4+ve Th [6]) [%] | Activity (CD4+ve Th [7]) [%] | Activity (CD4+ve Th [8]) | Activity (RAW264.7 [9]) | Activity (RAW264.7 [21]) [%] | Activity (RAW264.7 [22]) [%] | Activity (RAW264.7 [23]) [%] | Activity (RAW264.7 [24]) [%] | other results
1 | COc1ccc(/C=C/COc2cccc(O)c2)cc1OC | Active | 74.9 | 25.1 | 76 | 24 | 74.1 | 25.9 | Non-Toxic |  |  |  |  |  | 
2 | C=CCC1=C[C@]2(OC)C(=CC1=O)O[C@H](c1ccc(OC)c(OC)c1)[C@H]2C | Active | 75.7 | 24.3 | 85.7 | 14.3 | 78.6 | 21.4 | Non-Toxic |  |  |  |  |  | 
3 | C=CCOc1cccc(OC/C=C/c2ccc(OC)c(OC)c2)c1 | Active | 74.4 | 25.6 | 85.2 | 14.8 | 76.1 | 23.9 | Non-Toxic | Active |  |  |  |  | 
4 | C=CCc1cc2c(cc1O)O[C@H](c1ccc(OC)c(OC)c1)[C@H]2C | Active | 57.2 | 42.8 | 64.9 | 35.1 | 57.7 | 42.3 | Non-Toxic | Active | 82.9 | 83.2 | 19.5 | 22.8 | Activity (Mus musculus [10]): 1.09%; Activity (Mus musculus [11]): 71.3%; Activity [12]: 88.7%; Activity [13]: 11.3%; Activity [14]: 98.5%; Activity [15]: 1.53%; Activity [16]: 82.5%; Activity [17]: 17.5%; Activity (Mus musculus [18]): 0.53%; Activity (Mus musculus [19]): 11.2%; Activity (Mus musculus [20]): Active; Activity [25]: Active; Activity [26]: Active; Activity [27]: Active; Activity [28]: Dde; Activity [29]: Active; Activity [30]: Dde
5 | C[C@]12CCC(=O)C=C1CC[C@@H]1[C@@H]2[C@@H](O)C[C@@]2(C)[C@H]1CC[C@]2(O)C(=O)CO | Active |  |  |  |  |  |  |  |  |  |  |  |  | 
6 | C#CCCC1(CCOc2cc3c(cc2CC=C)[C@H](C)[C@@H](c2ccc(OC)c(OC)c2)O3)N=N1 |  |  |  |  |  |  |  |  |  | 81.8 | 82.6 | 28.9 | 26.6 | 
